Active and inactive are the calls of the source. No cut-off for these calls is given here.
Experiments:
Beta-secretase 1 [1] = molecular target: T1, Beta-secretase 1 (Homo sapiens, UniProt P56817); assay: Inhibition of recombinant BACE1 (unknown origin) using FAM-SEVNLDAEFK-TAMRA as substrate at 100 uM incubated for 30 mins prior to substrate addition by fluorimetric analysis relative to control
Beta-secretase 1 [2] = molecular target: T1, Beta-secretase 1; assay: Inhibition of recombinant BACE1 (unknown origin) using FAM-SEVNLDAEFK-TAMRA as substrate incubated for 30 mins prior to substrate addition by fluorimetric analysis
[3] = Cytotoxicity against HEK293 cells assessed as cell viability at 100 uM after 24 hrs by MTT assay relative to control; type: cell-based; conditions: human, read-out: Activity
In short: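 MTT viability read-out on mammalian cells after 24-hour exposure to 100 µM compound; viable cells expressed as percentage remaining relative to control; mean ± SEM, n ≥ 3.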

Beta-secretase 2 = molecular target: T2, Beta-secretase 2 (Homo sapiens, UniProt Q9Y5Z0); assay: Inhibition of recombinant BACE2 (unknown origin) using FAM-SEVNLDAEFK-TAMRA as substrate incubated for 30 mins prior to substrate addition by fluorimetric analysis
T2 sequence (Q9Y5Z0 whole entry): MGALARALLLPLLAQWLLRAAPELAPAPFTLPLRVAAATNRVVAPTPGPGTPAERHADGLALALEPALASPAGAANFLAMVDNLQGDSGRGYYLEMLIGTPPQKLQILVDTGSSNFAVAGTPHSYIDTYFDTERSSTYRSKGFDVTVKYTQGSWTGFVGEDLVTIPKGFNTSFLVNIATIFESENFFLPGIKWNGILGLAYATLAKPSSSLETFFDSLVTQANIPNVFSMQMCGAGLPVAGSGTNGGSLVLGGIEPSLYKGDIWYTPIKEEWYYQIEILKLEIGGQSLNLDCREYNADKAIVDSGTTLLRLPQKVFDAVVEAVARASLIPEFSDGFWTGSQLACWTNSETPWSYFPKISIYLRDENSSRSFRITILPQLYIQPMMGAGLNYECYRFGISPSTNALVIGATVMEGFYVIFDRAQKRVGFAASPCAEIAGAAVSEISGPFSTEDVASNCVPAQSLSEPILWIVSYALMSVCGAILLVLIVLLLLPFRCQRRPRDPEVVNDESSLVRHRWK

Beta-secretase 1 [4] = molecular target: T1, Beta-secretase 1; assay: Inhibition of BACE1 (unknown origin) -mediated sAP-APP production expressed in HEK293 cells coexpressing N-terminal […] APP at 100 uM after 24 hrs by spectrophotometric analysis; type: cell-based
In short: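 HEK 293 cells stably expressing BACE1 plus wild-type human APP carrying an N-terminal alkaline phosphatase tag (AP-APP) were incubated with compound. Release of sAP-APP into conditioned media was quantified as alkaline phosphatase activity and expressed as percentage of the matched control.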

Homo sapiens = species: Homo sapiens; assay: Selectivity ratio of IC50 for recombinant BACE2 (unknown origin) to IC50 of recombinant BACE1 (unknown origin)
HEK293 = assay: Effect on sAPPalpha level in HEK293 cells coexpressing N-terminal […] APP at 100 uM after 24 hrs by Western blotting analysis; type: functional, Homo sapiens
In short: (§1)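 HEK 293 cells over-expressing BACE1 were exposed to compound at 100 µM for 24 hours. Conditioned media were western blotted for sAPPα and sAPPβ, with sAPPβ detected by antibody 1A9. Levels were compared with control.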

Beta-secretase 1 [5] = molecular target: T1, Beta-secretase 1; assay: Inhibition of BACE1 (unknown origin) expressed in HEK293 cells coexpressing N-terminal […] APP assessed as decrease in sAPPbeta level at 100 uM after 24 hrs by Western blotting analysis; type: cell-based; in short: as §1

T1 sequence (P56817 whole entry): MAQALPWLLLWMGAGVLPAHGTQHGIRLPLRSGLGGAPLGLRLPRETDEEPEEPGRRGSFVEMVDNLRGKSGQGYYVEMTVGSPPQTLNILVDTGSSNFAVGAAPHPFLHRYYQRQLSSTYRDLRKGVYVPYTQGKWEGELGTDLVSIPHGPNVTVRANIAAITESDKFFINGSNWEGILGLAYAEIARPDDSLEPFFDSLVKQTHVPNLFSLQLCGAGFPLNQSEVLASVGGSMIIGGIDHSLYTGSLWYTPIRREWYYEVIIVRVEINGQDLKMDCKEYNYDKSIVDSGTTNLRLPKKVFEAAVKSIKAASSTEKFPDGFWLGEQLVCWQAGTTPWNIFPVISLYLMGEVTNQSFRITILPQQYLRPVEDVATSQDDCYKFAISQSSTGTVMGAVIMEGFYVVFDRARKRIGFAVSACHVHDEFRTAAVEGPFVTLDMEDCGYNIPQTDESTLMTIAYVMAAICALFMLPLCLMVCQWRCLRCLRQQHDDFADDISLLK

Row | inhibition (Beta-secretase 1 [1]) | IC50 (Beta-secretase 1 [2]; read-out: IC50) [µM] | IC50 (Beta-secretase 2) [µM] | Ratio IC50 (Homo sapiens) | Structure (SMILES) | viability at 24 h, 100 µM [3] [%] | other results
1 | 42.5% | > 100 | – | – | NCc1ccc(CNC(=O)Cc2ccc(-c3ccccc3)cc2O)cc1 | 18 | –
2 | 34.4% | > 100 | – | – | CCN(CC)Cc1ccc(CNC(=O)Cc2ccc(-c3ccccc3)cc2)cc1 | 38 | –
3 | 60.7% | 58.9 | 319 | 2 | NCc1ccc(CNC(=O)Cc2ccc(-c3cccc(C(F)(F)F)c3)cc2)cc1 | 46 | –
4 | 35.6% | 323 | > 1000 | 2 | NCc1ccc(CNC(=O)Cc2ccc(-c3ccccc3)cc2)cc1 | 42 | –
5 | 41.3% | > 100 | – | – | NCc1ccc(CNC(=O)Cc2ccc(-c3ccc(O)cc3)cc2)cc1 | – | –
6 | 28.1% | > 100 | – | – | NCc1ccc(CNC(=O)Cc2ccc(-c3ccccc3)c(O)c2)cc1 | 50 | –
7 | inactive | – | – | – | COc1ccc(CNC(=O)Cc2ccc(-c3ccccc3)cc2)cc1 | 82 | inhibition (Beta-secretase 1 [2]): inactive
8 | 55.5% | 85.7 | 194 | 2 | C[C@@H](C(=O)NCc1ccc(CN)cc1)c1ccc(-c2ccccc2)c(F)c1 | 18 | –
9 | 51.7% | 77.1 | 207 | 2 | CC(C(=O)NCc1ccc(CN)cc1)c1ccc(-c2ccccc2)c(F)c1 (stereo unspecified) | 11 | –

Second part, the compound before the results:

Row | Structure (SMILES) | inhibition (Beta-secretase 1 [1]) | IC50 (Beta-secretase 1 [2]; read-out: IC50) [µM] | IC50 (Beta-secretase 2) [µM] | Ratio IC50 (Homo sapiens) | viability at 24 h, 100 µM [3] [%] | other results
10 | COc1ccc(NC(=O)Cc2ccc(-c3ccccc3)cc2)cc1 | inactive | – | – | – | – | –
11 | NCc1ccc(CNC(=O)C(Cc2ccccc2)c2ccc(-c3ccccc3)cc2)cc1 (stereo unspecified) | 102% | 26.9 | 21 | – | 15 | –
12 | O=C(Cc1ccc(-c2cccc(C(F)(F)F)c2)cc1)NCc1ccccc1 | – | – | – | – | 27 | IC50 (Beta-secretase 1 [2]): Not Active
13 | O=C(Cc1ccc(-c2ccccc2)cc1)Nc1ccc(Br)cc1 | inactive | – | – | – | – | –
14 | O=C(Cc1ccc(-c2ccccc2)cc1)NCc1ccc(CN2Cc3ccccc3C2)cc1 | 70.1% | 63.3 | > 1000 | 2 | 80 | inhibition (Beta-secretase 1 [4]): 21.7%; Activity (HEK293): 10%; inhibition (Beta-secretase 1 [5]): 33%
15 | CC(C)C(C(=O)NCc1ccc(CN)cc1)c1ccc(-c2ccccc2)cc1 (stereo unspecified) | 66.1% | 33.5 | 100 | 2 | 50 | –
16 | NCc1ccc(CNC(=O)Cc2ccc(-c3c(F)c(F)c(F)c(F)c3F)cc2)cc1 | 51.8% | 101 | 246 | 2 | 68 | inhibition (Beta-secretase 1 [4]): 39.4%; Activity (HEK293; Homo sapiens): inactive; inhibition (Beta-secretase 1 [5]): Active
17 | O=C(Cc1ccc(-c2ccccc2)cc1)NCc1ccc(CN2CCCC2)cc1 | 24.4% | > 100 | – | – | 24 | –
18 | O=C(Cc1ccc(-c2ccccc2)cc1)NCc1ccccc1 | 15.2% | – | – | – | 93 | inhibition (Beta-secretase 1 [2]): inactive
19 | NCc1ccc(CNC(=O)Cc2ccc(-c3cc(C(F)(F)F)cc(C(F)(F)F)c3)cc2)cc1 | 80.6% | 63.9 | 33.2 | – | 8 | –
20 | CC[N+](CC)(CC)Cc1ccc(CNC(=O)Cc2ccc(-c3ccccc3)cc2)cc1 | 44.1% | > 100 | – | – | 40 | –
21 | O=C(Cc1ccc(-c2ccccc2)cc1)NCCc1c[nH]c2ccccc12 | inactive | – | – | – | – | –
22 | O=C(Cc1ccc(-c2cc(C(F)(F)F)cc(C(F)(F)F)c2)cc1)NCc1ccccc1 | – | – | – | – | 76 | IC50 (Beta-secretase 1 [2]): Not Active
23 | O=C(Cc1ccc(-c2c(F)c(F)c(F)c(F)c2F)cc1)NCc1ccccc1 | – | – | – | – | 61 | IC50 (Beta-secretase 1 [2]): Not Active

— ChEMBL document CHEMBL2321672, “Discovery of biphenylacetamide-derived inhibitors of BACE1 using de novo structure-based molecular design” (J Med Chem, 2013)
